The results in this text go back to PubChem BioAssay.

Unmarked numbers belong to inactive results. Inconclusive results are not listed. The source made the active and inactive calls.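 How the source made its calls, unless noted: active means viability at or below 27.92% in each of two runs, the all-compound median minus 4 SD; inconclusive means no clear call, values can overlap the other calls; inactive means the rest.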

Assay [1] in a line: S. cerevisiae growth inhibition in permissive medium (OD615), pilot counter-assay for S. cerevisiae lifespan shortening project, permissive growth control (AID 705;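 active means growth inhibition above 25% in both replicates, a cutoff set 3 SD above the mean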). The conditions noted are these: OD615, 24 h, at 10 µM, stronger effect = higher value. The method, boiled down: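 System: Engineered DeaD yeast | Buffer or medium: SC raffinose/galactose permissive medium | Doses: 10 µM single dose, 0.25% DMSO | Times: 24 h exposure, 30 °C | Measured by: OD615 turbidity read | Read-out: Yeast growth inhibition indicated by reduced 24 h OD615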

The nature of assay [2]: S. cerevisiae growth inhibition in restrictive medium, OD615, pilot screen, restrictive growth control, yeast lifespan reduction project (AID 706;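 active means growth inhibition above a set limit, 3 SD over mean compound inhibition, in both replicates, cut at about 43% in these data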;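 further: modified DeaD lifespan yeast strain shifted to restrictive glucose medium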). Conditions: OD615, 48 h, at 10 µM, stronger effect = higher value. The method, boiled down:
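Assay system: engineered S. cerevisiae DeaD strain; Buffer or medium: CSMM-D glucose medium; Dosing: 10 µM compound, 0.25% DMSO; Times: cell pre-growth 4 h, compound exposure 48 h, 30 °C; Detection: absorbance (optical density) measured at 615 nm.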

A short description of assay [3]: doxorubicin toxicity protection in MRP-1 cells – H69AR cells, CellTiter-Glo, duplicate, MRP-1 activator project, pilot screen (AID 807;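 active means viability increase at or above a cutoff of the median across tested compounds plus 3 SD, cut at about 8.5% in these data, passing the limit was not always enough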;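 further: compound pretreatment 18-22 h then 72 h combined with doxorubicin; 0% = doxorubicin alone and 100% = vehicle without doxorubicin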). Conditions: H69AR viability with doxorubicin, CellTiter-Glo luminescence; at 10 µM; stronger effect = higher value. On the technique in general: ATP-based viability assays read luminescence as a measure of living cells.
A short description of assay [4]: viability of HCT116 without oncogenic beta-catenin – human colon tumor cells, pilot screen (AID 823;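 active means cell viability at or below a set limit in both duplicate runs, the limit being the all-compound median minus 4 SD, cut at about 23% in these data, passing the limit was not always enough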;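 further: 0% = wells killed by 20 µM Hyamine and 100% = untreated DMSO cell wells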). Conditions: HCT116 beta-catenin knockout viability, CellTiter-Glo, 60 h; at 10 µM; stronger effect = lower value.
Assay [5] can be described thus: viability of PTEN-null HCT116 cells – cell-based, HCT116 clonal line, CellTiter-Glo, pilot screen (AID 824).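 Further: 0% = 20 µM Hyamine control and 100% = vehicle cell control.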 The conditions noted are these: HCT116 PTEN-deleted viability, 60 h, at 10 µM, stronger effect = lower value.
Assay [6] is described as follows: RAM pathway blockade in budding yeast – dse1pr::URA3 reporter, 5-FOA selection, pilot screen (AID 869;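 active means inhibition over a set limit, the all-compound mean plus 3 SD, in both replicate runs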;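 further: 0% = DMSO wells with no growth and 100% = 10 µM 1-NA-PP1 with full growth; RAM network block rescues cells from 5-FOA so hits raise OD615 growth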). Conditions: S. cerevisiae dse1pr::URA3 5-FOA growth, OD615, 2 d; at 10 µM; stronger effect = higher value; strain carries analog-sensitive mutant Cbk1 kinase.
A short description of assay [7]: RAM signaling pathway blockade in yeast – S. cerevisiae, Pdr1DBD-CYC8 efflux-inhibited sensitized strain, primary screen (AID 1298;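 active means RAM network inhibition above 8.4% in each of two replicates, 3 SD over the compound average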;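 further: 0% = DMSO untreated cells without growth and 100% = 10 µM 1-NA-PP1 full growth; higher means more yeast growth rescued from 5-FOA killing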). Conditions: S. cerevisiae cbk1-as DSE1-URA3 strain, 5-FOA growth OD615, 2 d; at 50 µM; stronger effect = higher value.

Regarding `CCNc1cc2oc(=O)c(CN3CCOCC3)c(C)c2cc1C`, the growth inhibition was 4.16% in assay [1] and 6.97% in assay [2]. Further, in assay [3], the viability increase was -1.46%. In addition, the viability (in general, a read-out of living cells in per cent, often relative to untreated cells) in assay [4] was 91%; in assay [5] it was 94.5%. In addition, the inhibition – broadly, the relative decrease from the control value, in per cent – in assay [6] is 2.04%. Moreover, the RAM network inhibition in assay [7] was 0.2%.
In the case of `CCOC(=O)C1=C(N)OC2=C(C(=O)CCC2)C1c1ccccc1OCC` (stereo unspecified), the growth inhibition was -3.85% in assay [1] and -4.66% in assay [2]. Further, the viability increase in assay [3] was -0.08%. In addition, the viability in assay [4] is 100%; in assay [5], 103%. Also, in assay [6], the inhibition was 1.05%. In assay [7], the RAM network inhibition was 8.68%.
For `c1ccc(-c2csc3nnc(SCc4ccc5c(c4)OCO5)n23)cc1`, the growth inhibition was 22.1% in assay [1] and 64.5% (active) in assay [2]. For the same compound, in assay [3], the viability increase was -2.01%. The viability was 93.2% in assay [4] and 82.7% in assay [5]. The inhibition in assay [6] was 0.87%. In addition, in assay [7], the RAM network inhibition is 3.09%.
Regarding `CCCOc1ccc(C2c3c(oc4cc(C)c(C)cc4c3=O)C(=O)N2CCCN(C)C)cc1` (stereo unspecified), the figures for the growth inhibition in assay [1] and in assay [2] were -3.96% and -1.01%, respectively. Besides, the viability increase in assay [3] was 0.77%. The viability in assay [4] was 104%; in assay [5], 109%. Further, the inhibition in assay [6] was 0.185%. Besides, the RAM network inhibition in assay [7] is -0.1%.
Turning to `Cc1cc(Nc2ccc(F)cc2)n2nc(C)nc2n1`, the growth inhibition in assay [1] was -2.01%; in assay [2], 4.12%. In addition, in assay [3], the viability increase is -0.76%. In addition, the viability in assay [4] was 100%; in assay [5], 97.2%. Moreover, in assay [6], the inhibition is -0.875%. In addition, in assay [7], the RAM network inhibition was 0.55%.
For `O=C(c1ccc(NC2=NC3CS(=O)(=O)CC3S2)cc1)N1CCc2ccccc2C1` (stereo unspecified), the values for the growth inhibition in assay [1] and in assay [2] were -0.26% and 11.2%, respectively. Besides, the viability increase in assay [3] was -0.55%. The viability in assay [4] is 109%; in assay [5], 106%. Moreover, in assay [6], the inhibition was 1.67%. Moreover, the RAM network inhibition in assay [7] was 5.69%.
For the compound `COc1cc(C(=O)NCC(c2ccco2)N2CCCC2)ccc1OCc1c(C)noc1C` (stereo unspecified), the growth inhibition in assay [1] was 0.045%; in assay [2], -23.7%. Further, the viability increase in assay [3] was -4.73%. The viability in assay [4] is 82.7%; in assay [5], 83.8%. Moreover, the inhibition in assay [6] is 1.03%. In addition, the RAM network inhibition in assay [7] was 3.83%.
In the case of `C=CCn1c(O)c(C2=c3ccccc3=NC2=O)s/c1=N/c1nccs1`, the growth inhibition in assay [1] was -9.64%; in assay [2], -9.09%. Further, the viability increase in assay [3] is -7.95%. The viability was 42.1% in assay [4] and 36% in assay [5]. Also, in assay [6], the inhibition was 0.115%. Moreover, the RAM network inhibition in assay [7] is 5.25%.
Take `O=C1CC(c2ccccc2)C(C(=O)O)N1` (stereo unspecified): the growth inhibition in assay [1] was -0.84%; in assay [2], -18.1%. In addition, in assay [3], the viability increase was 1.77%. The viability is 99.2% in assay [4] and 102% in assay [5]. Besides, in assay [6], the inhibition is 2.74%. Besides, in assay [7], the RAM network inhibition is 0.37%.
For the compound `Fc1ccc(Nc2nc(N3CCOCC3)c3ccccc3n2)cc1`, the growth inhibition in assay [1] is -3.31%; in assay [2], -13.7%. The viability increase in assay [3] is -3.18%. The viability was 93.5% in assay [4] and 93.4% in assay [5]. The inhibition in assay [6] was 0.45%. Besides, the RAM network inhibition in assay [7] was 2.64%.
With `COc1cccc(Nc2cc(C)nc3nc(C)nn23)c1`, the growth inhibition in assay [1] was -0.125%; in assay [2], 4.21%. Also, the viability increase in assay [3] is -1.69%. Further, the viability in assay [4] was 108%; in assay [5] it was 97.6%. Also, in assay [6], the inhibition was 1.68%. For the same compound, in assay [7], the RAM network inhibition was 2.37%.
As for `CCOC(=O)COc1cccc2c(=O)n(CC(=O)N3CCc4ccccc43)ccc12`, the values for the growth inhibition in assay [1] and in assay [2] were -10.5% and -15.5%, respectively. The viability increase in assay [3] was -2.89%. Further, the viability was 98.6% in assay [4] and 90.7% in assay [5]. For the same compound, in assay [6], the inhibition is 1.25%. In addition, the RAM network inhibition in assay [7] was 3.56%.
As to `CC(=O)N1CCc2cc(S(=O)(=O)Nc3ccccc3N3CCN(C)CC3)ccc21`, the results for the growth inhibition in assay [1] and in assay [2] were -7.73% and -1.75%, respectively. In addition, in assay [3], the viability increase was -1.49%. In addition, the values for the viability in assay [4] and in assay [5] were 94.8% and 85.8%, respectively. Besides, the inhibition in assay [6] was 1.71%. Besides, the RAM network inhibition in assay [7] is 0.62%.
With `CC(C)NC(=O)CCCc1ccccc1`, the growth inhibition in assay [1] is -8%; in assay [2] it was -14.1%. Further, the viability increase in assay [3] is -1.04%. Also, the viability is 92.1% in assay [4] and 91.1% in assay [5]. Besides, the inhibition in assay [6] is 1.2%. Besides, the RAM network inhibition in assay [7] was -0.58%.
With `CC(C)CCOC(=O)C1C2C=CC3(CN(Cc4cccs4)C(=O)C13)O2` (stereo unspecified), the growth inhibition in assay [1] is -9.53%; in assay [2], 2.99%. Moreover, in assay [3], the viability increase was -0.61%. In addition, the viability is 94.3% in assay [4] and 91.2% in assay [5]. For the same compound, in assay [6], the inhibition was 0.305%. In addition, in assay [7], the RAM network inhibition is 2.76%.
With `CC(=O)/C(C(=N)N1CCN(C(c2ccccc2)c2ccccc2)CC1)=C(\C)O`, the values for the growth inhibition in assay [1] and in assay [2] were -2.42% and -7.72%, respectively. In addition, the viability increase in assay [3] was -2.93%. Further, the viability is 102% in assay [4] and 91.2% in assay [5]. In addition, in assay [6], the inhibition was -0.395%. In addition, the RAM network inhibition in assay [7] was 2.41%.
As for `Cc1cccc(-n2c(Cc3cc(=O)[nH]c(=O)[nH]3)nnc2SC(C)C)c1`, the growth inhibition in assay [1] is -8.09%; in assay [2] it was -1.15%. The viability increase in assay [3] was -1.84%. Moreover, the viability in assay [4] was 101%; in assay [5], 97.7%. Besides, the inhibition in assay [6] was 1.72%. Also, the RAM network inhibition in assay [7] was 3.87%.
On to `CC1CC(C)CN(S(=O)(=O)c2cccc3cccnc23)C1` (stereo unspecified), for which the growth inhibition in assay [1] was -4.23%; in assay [2] it was -6.44%. In assay [3], the viability increase is -4.51%. Moreover, the values for the viability in assay [4] and in assay [5] were 87.9% and 94.9%, respectively. In assay [6], the inhibition is -0.45%. In assay [7], the RAM network inhibition was 1.83%.
